This note sets out measurements from ChEMBL document CHEMBL1150300, “Synthesis of 5-chloro-N-aryl-1H-indole-2-carboxamide derivatives as inhibitors of human liver glycogen phosphorylase a” (Bioorg Med Chem, 2008).

Molecules are shown by their SMILES.

Assay [1] addresses T1, Glycogen phosphorylase, liver form (Homo sapiens, UniProt P06737).
T1 sequence (P06737 whole entry): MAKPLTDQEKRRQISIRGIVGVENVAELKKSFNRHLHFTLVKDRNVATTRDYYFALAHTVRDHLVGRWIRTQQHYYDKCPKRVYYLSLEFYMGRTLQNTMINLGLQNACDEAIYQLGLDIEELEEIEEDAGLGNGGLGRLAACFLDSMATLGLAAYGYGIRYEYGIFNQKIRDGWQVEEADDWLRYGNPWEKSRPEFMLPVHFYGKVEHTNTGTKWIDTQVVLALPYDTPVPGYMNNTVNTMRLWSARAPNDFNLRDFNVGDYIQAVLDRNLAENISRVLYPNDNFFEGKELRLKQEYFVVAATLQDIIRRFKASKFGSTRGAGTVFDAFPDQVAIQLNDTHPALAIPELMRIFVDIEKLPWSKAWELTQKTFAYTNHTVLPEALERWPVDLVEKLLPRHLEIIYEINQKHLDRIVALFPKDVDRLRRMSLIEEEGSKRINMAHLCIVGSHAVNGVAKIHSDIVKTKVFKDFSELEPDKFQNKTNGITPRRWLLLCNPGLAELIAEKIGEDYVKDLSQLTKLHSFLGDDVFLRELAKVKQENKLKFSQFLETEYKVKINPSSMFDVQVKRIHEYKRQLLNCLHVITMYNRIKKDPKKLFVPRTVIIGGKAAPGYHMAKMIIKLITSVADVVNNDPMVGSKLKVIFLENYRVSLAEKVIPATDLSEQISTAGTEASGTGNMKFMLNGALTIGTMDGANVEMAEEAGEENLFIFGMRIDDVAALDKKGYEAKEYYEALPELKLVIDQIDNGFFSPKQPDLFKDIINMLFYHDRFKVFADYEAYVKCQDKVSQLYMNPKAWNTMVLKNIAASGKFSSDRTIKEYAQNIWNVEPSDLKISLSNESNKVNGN
As to the kind of experiment: Inhibition of human liver glycogen phosphorylase a.

For a further assay, the system named is Hepatocyte. The assay is described as follows: Inhibition of glucagon-induced glycogenolysis in Sprague-Dawley rat hepatocytes. The class given is functional, cell-based. The essentials:
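Hepatocytes from fed male Sprague-Dawley rats (150–200 g), viability >85%, plated on collagen at 2.5 × 10⁵ cells/well. Washed cells incubated 30 min at 37 °C in glucose-free/calcium-free Hanks buffer with 0.1% DMSO and inhibitor at 0.1–10 µM, with or without 10 nM glucagon. Medium glucose read by glucose oxidase/peroxidase; IC50 by logistic regression.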

The subject of assay [2] is Mus musculus. As to the kind of experiment: Hypoglycemic activity against C57BL/KsJ db/db mouse assessed as reduction of blood glucose at 50 mg/kg, po after 2 hrs relative to control. In kind it is functional. Details: scale not given: the % may be the effect or the level left. The essentials:
(§1)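 Male C57BL/KsJ db/db mice, 6 weeks old, on commercial diet, grouped (n = 6) to uniform blood glucose and body weight; non-fasted pre-dose glucose measured next day. Single oral dose at 10 mL/kg; blood glucose measured at 2 h. Activity given as percentage decrease versus vehicle-treated controls, significance by unpaired t-test on mean glucose.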

For assay [3], the system named is Mus musculus. As to the kind of experiment: Hypoglycemic activity against C57BL/KsJ db/db mouse assessed as reduction of blood glucose at 30 mg/kg, po after 2 hrs relative to control. The class given is functional. Details: scale not given: the % may be the effect or the level left. The essentials:
as §1

What is called IC50 is the concentration at which inhibition is half-maximal. In the case of `O=C(Nc1ccc(C(O)CO)c(F)c1)c1cc2cc(Cl)ccc2[nH]1` (configuration not stated), the 50% inhibitory concentration (IC50) in assay [1] was 0.34 µM.
In assay [1], `O=C(Nc1ccc(C(CO)CO)cc1)c1cc2cc(Cl)ccc2[nH]1` had an IC50 of 5.8 µM.
The compound `O=C(Nc1ccc(CCCO)cc1)c1cc2cc(Cl)ccc2[nH]1` gave an IC50 in assay [1] above 10 µM.
The same measure, in the same setting: next, `Nc1cc(NC(=O)c2cc3cc(Cl)ccc3[nH]2)ccc1C(O)CO` (configuration not stated): 1.7 µM.
The same measure, in the same setting: the result for `O=C(Nc1cccc(CCO)c1)c1cc2cc(Cl)ccc2[nH]1` reads 6.2 µM.
The same measure, in the same setting: the result for `CC(C)(O)C(O)c1ccc(NC(=O)c2cc3cc(Cl)ccc3[nH]2)cc1` (configuration not stated) reads above 10 µM.
Consider `O=C(Nc1ccc(C(O)CO)cc1F)c1cc2cc(Cl)ccc2[nH]1` (configuration not stated), for which, in assay [1], the IC50 amounted to 0.42 µM.
The same measure, in the same setting: next, `COCC(O)c1ccc(NC(=O)c2cc3cc(Cl)ccc3[nH]2)cc1` (configuration not stated): 3.6 µM.
With `O=C(N[C@@H](Cc1ccc(F)cc1)C(=O)N1CCC(O)CC1)c1cc2cc(Cl)ccc2[nH]1`, half-maximal inhibition in the assay with Hepatocyte (IC50) required 1.7 µM. For the same compound, the Activity in the assay on Mus musculus [2] was found to be 20%.
As for `O=C(Nc1ccc(C(O)CO)nc1)c1cc2cc(Cl)ccc2[nH]1` (configuration not stated), the IC50 in assay [1] was 4.4 µM.
The same measure, in the same setting: the result for `Cc1cc(C(O)CO)ccc1NC(=O)c1cc2cc(Cl)ccc2[nH]1` (configuration not stated) reads 2.6 µM; that for `O=C(Nc1ccc(CO)cc1)c1cc2cc(Cl)ccc2[nH]1`, 1.6 µM.
Still for that read-out and setting: the result for `O=C(Nc1ccc(CCO)cc1)c1cc2cc(Cl)ccc2[nH]1` reads 1.2 µM; that for `O=C(Nc1nc(C(O)CO)cs1)c1cc2cc(Cl)ccc2[nH]1` (configuration not stated), above 10 µM.
The same measure, in the same setting: next, `O=C(Nc1ccc(C(O)CO)c(-c2ccccc2)c1)c1cc2cc(Cl)ccc2[nH]1` (configuration not stated): 7.4 µM.
On to `COc1cc(NC(=O)c2cc3cc(Cl)ccc3[nH]2)ccc1C(O)CO` (configuration not stated), for which, in assay [1], half-maximal inhibition (IC50) was put at 2.5 µM.
The same measure, in the same setting: next, `O=C(Nc1ccc(C(O)CO)c([N+](=O)[O-])c1)c1cc2cc(Cl)ccc2[nH]1` (configuration not stated): 2.1 µM; `O=C(Nc1ccc(C(O)CO)cc1Cl)c1cc2cc(Cl)ccc2[nH]1` (configuration not stated): 1.1 µM.
Same read-out and setting: the result for `O=C(Nc1ccccc1CCO)c1cc2cc(Cl)ccc2[nH]1` reads above 10 µM.
The same measure, in the same setting: next, `O=C(Nc1cnc(C(O)CO)cn1)c1cc2cc(Cl)ccc2[nH]1` (configuration not stated): 0.44 µM.
With `O=C(Nc1ccc(C(O)CO)cn1)c1cc2cc(Cl)ccc2[nH]1` (configuration not stated), the IC50 with Hepatocyte turned out to be 0.62 µM; in assay [1] it was 0.25 µM. The Activity in the assay on Mus musculus [2] was 26%; in the assay on Mus musculus [3], 13%.
On to `O=C(Nc1ncc(C(O)CO)s1)c1cc2cc(Cl)ccc2[nH]1` (configuration not stated), for which, in assay [1], the midpoint of inhibition, the IC50, lay at 3.1 µM.
Same read-out and setting: next, `O=C(Nc1ccc(C(O)CO)cc1)c1cc2cc(Cl)ccc2[nH]1` (configuration not stated): 0.9 µM.
